Square brackets hold non-standard residues; d marks the D form. Peptide text beside a SMILES is read from it. Tic = O=C(O)[C@@H]1Cc2ccccc2CN1
Legend:
Format in all cases: functional
[1] = Antiplatelet aggregatory activity in pig […] assessed as inhibition of platelet-activating factor-induced platelet aggregation; settings: Sus scrofa
In short: (§1)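 Pig blood spun 1000g 10 min for platelet-rich plasma, then 1500g 10 min for platelet-poor plasma; platelets adjusted to 2×10^8/ml with autologous PPP. Test agent in NS (final 100 to 0.001 μM) added to 0.5 ml plasma, then inducer in NS: PAF 0.1 μM, ADP 10 μM, AA 350 μM or thrombin 0.1 U/ml (final). Optical aggregometry, 37 °C, 5 min, six tubes.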

[2] = Antiplatelet aggregatory activity in pig […] assessed as inhibition of thrombin-induced platelet aggregation; settings: Sus scrofa; in short: as §1
[3] = Antiplatelet aggregatory activity in pig […] assessed as inhibition of ADP-induced platelet aggregation; settings: Sus scrofa; in short: as §1
Rattus norvegicus [4] = assay: Antithrombotic activity in Wistar rat assessed as reduction of wet thrombus weight at 5 umol/kg, iv after 15 mins
In short: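 Male Wistar rats, 250-300 g, given agent dissolved in NS (kept on ice) intravenously; Aspirin 15 μmol/kg as reference, NS as vehicle. Pentobarbital sodium 80.0 mg/kg i.p. Arteriovenous shunt from right carotid artery to left jugular vein via polyethylene tube containing a thread; blood flowed 15 min; wet thrombus weighed, n = 12, mean ± SD.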

[5] = Antiplatelet aggregatory activity in pig […] assessed as inhibition of arachidonic acid-induced platelet aggregation; settings: Sus scrofa; in short: as §1
Rattus norvegicus [6] = species: Rattus norvegicus; assay: Ratio of compound antithrombotic potency to aspirin antithrombotic potency in Wistar rat assessed as reduction of wet thrombus weight

Row | SMILES | IC50 [1] [nM] | IC50 [2] [nM] | IC50 [3] [nM] | IC50 [5] [nM] | Activity (Rattus norvegicus [4]) [mg] | Ratio (Rattus norvegicus [6])
1 | NC(=O)CC[C@H](N)C(=O)N1Cc2ccccc2C[C@H]1C(=O)O (H-Gln-[Tic]-OH) | 392 | 555 | 302 | 407 | 21.3 | –
2 | N[C@@H](CC(=O)O)C(=O)N1Cc2ccccc2C[C@H]1C(=O)O (H-Asp-[Tic]-OH) | 383 | – | 345 | 344 | 20.3 | –
3 | N[C@@H](CO)C(=O)N1Cc2ccccc2C[C@H]1C(=O)O (H-Ser-[Tic]-OH) | 267 | 498 | 103 | 572 | 18 | –
4 | O=C(O)[C@H](Cc1ccc(O)cc1)NC(=O)[C@@H]1Cc2ccccc2CN1 (H-[Tic]-Tyr-OH) | 1150 | 970 | 481 | 390 | 19.31 | >30
5 | N[C@@H](CCC(=O)O)C(=O)N1Cc2ccccc2C[C@H]1C(=O)O (H-Glu-[Tic]-OH) | 544 | 589 | 494 | 369 | 20.87 | –
6 | C[C@@H](O)[C@H](N)C(=O)N1Cc2ccccc2C[C@H]1C(=O)O (H-Thr-[Tic]-OH) | 404 | 879 | 240 | 215 | 20.73 | –
7 | O=C(O)[C@H](Cc1c[nH]c2ccccc12)NC(=O)[C@@H]1Cc2ccccc2CN1 (H-[Tic]-Trp-OH) | 668 | 234 | 120 | 374 | 21.3 | >30
8 | NCC(=O)N1Cc2ccccc2C[C@H]1C(=O)O (H-Gly-[Tic]-OH) | 875 | 761 | 365 | 440 | 21.17 | –
9 | N[C@@H](Cc1c[nH]cn1)C(=O)N1Cc2ccccc2C[C@H]1C(=O)O (H-His-[Tic]-OH) | 670 | 684 | 324 | 351 | 21.78 | –
10 | O=C(O)[C@H](Cc1ccccc1)NC(=O)[C@@H]1Cc2ccccc2CN1 (H-[Tic]-Phe-OH) | 218 | 336 | 188 | 553 | 19.11 | >30
11 | NC(=O)C[C@H](N)C(=O)N1Cc2ccccc2C[C@H]1C(=O)O (H-Asn-[Tic]-OH) | 360 | 495 | 534 | 430 | 22.66 | –
12 | CC(C)[C@H](N)C(=O)N1Cc2ccccc2C[C@H]1C(=O)O (H-Val-[Tic]-OH) | 632 | 653 | 389 | 423 | 20.12 | –
13 | N[C@@H](Cc1ccccc1)C(=O)N1Cc2ccccc2C[C@H]1C(=O)O (H-Phe-[Tic]-OH) | – | 851 | 370 | 666 | 22.23 | –
14 | C[C@H](N)C(=O)N1Cc2ccccc2C[C@H]1C(=O)O (H-Ala-[Tic]-OH) | 945 | 741 | 651 | 452 | 20.3 | –
15 | NCCCC[C@H](N)C(=O)N1Cc2ccccc2C[C@H]1C(=O)O (H-Lys-[Tic]-OH) | 472 | 829 | 323 | 521 | 21.31 | –
16 | N=C(N)NCCC[C@H](N)C(=O)N1Cc2ccccc2C[C@H]1C(=O)O (H-Arg-[Tic]-OH) | 517 | 565 | 210 | 298 | 20.06 | –
17 | O=C(O)[C@@H]1Cc2ccccc2CN1C(=O)[C@@H]1CCCN1 (H-Pro-[Tic]-OH) | – | 590 | 373 | 526 | 21.09 | –
18 | CC(C)C[C@H](N)C(=O)N1Cc2ccccc2C[C@H]1C(=O)O (H-Leu-[Tic]-OH) | 891 | 730 | 336 | 573 | 19.12 | –
19 | CC[C@H](C)[C@H](N)C(=O)N1Cc2ccccc2C[C@H]1C(=O)O (H-Ile-[Tic]-OH) | 831 | 674 | 315 | 238 | 21.14 | –
20 | CSCC[C@H](N)C(=O)N1Cc2ccccc2C[C@H]1C(=O)O (H-Met-[Tic]-OH) | 409 | – | 265 | 382 | 19.56 | –
21 | N[C@@H](Cc1ccc(O)cc1)C(=O)N1Cc2ccccc2C[C@H]1C(=O)O (H-Tyr-[Tic]-OH) | 668 | 736 | – | 535 | 20.92 | –

Continued, in another order:

Row | IC50 [1] [nM] | IC50 [2] [nM] | IC50 [3] [nM] | IC50 [5] [nM] | SMILES | Activity (Rattus norvegicus [4]) [mg] | Ratio (Rattus norvegicus [6])
22 | 633 | 157 | 329 | 391 | O=C(O)C[C@H](NC(=O)[C@@H]1Cc2ccccc2CN1)C(=O)O (H-[Tic]-Asp-OH) | 21.67 | >30
23 | 938 | 657 | 540 | 443 | CC[C@H](C)[C@H](NC(=O)[C@@H]1Cc2ccccc2CN1)C(=O)O (H-[Tic]-Ile-OH) | 20.03 | >30
24 | 376 | 312 | 229 | 191 | CSCC[C@H](NC(=O)[C@@H]1Cc2ccccc2CN1)C(=O)O (H-[Tic]-Met-OH) | 21.74 | >30
25 | 352 | 485 | 350 | 104 | C[C@H](NC(=O)[C@@H]1Cc2ccccc2CN1)C(=O)O (H-[Tic]-Ala-OH) | 21.4 | >30
26 | 176 | 545 | 482 | 356 | O=C(O)CC[C@H](NC(=O)[C@@H]1Cc2ccccc2CN1)C(=O)O (H-[Tic]-Glu-OH) | 19.69 | >30
27 | 942 | 841 | 388 | 416 | O=C(O)[C@H](CO)NC(=O)[C@@H]1Cc2ccccc2CN1 (H-[Tic]-Ser-OH) | 23.58 | >30
28 | 943 | 199 | 382 | 388 | CC(C)[C@H](NC(=O)[C@@H]1Cc2ccccc2CN1)C(=O)O (H-[Tic]-Val-OH) | 19.2 | >30
29 | 1040 | 733 | 194 | 277 | NCCCC[C@H](NC(=O)[C@@H]1Cc2ccccc2CN1)C(=O)O (H-[Tic]-Lys-OH) | 21.28 | >30
30 | 1610 | 454 | 478 | 290 | CC(C)C[C@H](NC(=O)[C@@H]1Cc2ccccc2CN1)C(=O)O (H-[Tic]-Leu-OH) | 20.23 | >30
31 | 588 | 763 | 164 | 418 | C[C@@H](O)[C@H](NC(=O)[C@@H]1Cc2ccccc2CN1)C(=O)O (H-[Tic]-Thr-OH) | 21.25 | >30

Reference: ChEMBL document CHEMBL1156036, “A class of novel N-(3S-1,2,3,4-tetrahydroisoquinoline-3-carbonyl)-L-amino acid derivatives: their synthesis, anti-thrombotic activity evaluation, and 3D QSAR analysis” (Eur J Med Chem, 2009)
